Legend:
[1] = T1/2 in canine blood; format: ADME, […], Canis lupus familiaris; details: dog
Method in brief: (§1)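 1 mL of solution containing 50 µg of compound was added to 1 mL of dog or human whole blood, or to 1 mL of 33% (w/v) canine liver homogenate. They were assayed by HPLC on a phenyl column with 60% acetonitrile/40% 0.05 M sodium phosphate (pH 6.6) and UV detection. Half-life was read graphically from concentration versus time.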

[2] = t1/2 in canine liver; format: ADME, Canis lupus familiaris; details: dog
[3] = Time in which 1/2 of the initial amount disappeared in human blood.; format: ADME, organism-based; method in brief: as §1
Adrenergic receptor beta [4] = biological target: T1, Adrenergic receptor beta (Homo sapiens, UniProt P08588+P07550+P13945); assay: In Vitro inhibition of the beta adrenergic receptor in guinea pig atria; format: tissue-based, Cavia porcellus; details: target entry is the homologue from another species
Adrenergic receptor beta [5] = biological target: T1, Adrenergic receptor beta; assay: In vitro blocking of beta adrenergic receptor in guinea pig trachea; format: tissue-based, Cavia porcellus; details: target entry is the homologue from another species
Canis familiaris [6] = species: Canis familiaris; assay: Percent inhibition of isoproterenol induced tachycardia at a dose of 4 microg (3-h infusion period); format: functional, Canis lupus familiaris
Canis familiaris [7] = species: Canis familiaris; assay: Time taken for 80% recovery at a dose of 4 microg (3-h infusion period); format: functional, organism-based; details: Canis lupus familiaris
[8] = Selectivity determined by expression 10[pA2(atria) - pA2 (trachea)] in guinea pig; format: functional, Cavia porcellus
[9] = Stability at pH 7.4 and 37 degree Celsius (after 18 h); format: physicochemical; details: buffer
Method in brief: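 Chemical stability was tested in pH 7.4 buffer at 37 °C. The percentage of parent compound remaining after 18 h of incubation was recorded.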

Canis familiaris [10] = species: Canis familiaris; assay: Percent inhibition of isoproterenol induced tachycardia at a dose of 20 microg (3-h infusion period); format: functional, Canis lupus familiaris
Canis familiaris [11] = species: Canis familiaris; assay: Time taken for 80% recovery at a dose of 20 microg (3-h infusion period); format: functional, organism-based; details: Canis lupus familiaris
Canis familiaris [12] = species: Canis familiaris; assay: Percent inhibition of isoproterenol induced tachycardia at a dose of 1.3 microg (3-h infusion period); format: functional, Canis lupus familiaris
Canis familiaris [13] = species: Canis familiaris; assay: Time taken for 80% recovery at a dose of 226 microg (3-h infusion period); format: functional, organism-based; details: Canis lupus familiaris
Canis familiaris [14] = species: Canis familiaris; assay: Time taken for 80% recovery at a dose of 209 microg (3-h infusion period); format: functional, organism-based; details: Canis lupus familiaris
[15] = Time in which 1/2 of the initial amount disappeared in canine blood; format: ADME, […], Canis lupus familiaris; details: dog; method in brief: as §1
[16] = Time in which 1/2 of the initial amount disappeared in canine liver; format: ADME, […], Canis lupus familiaris; details: dog; method in brief: as §1
[17] = biological target: Beta-2 adrenergic receptor (Cavia porcellus) (UniProt Q8K4Z4); assay: In Vitro evaluation for […] selectivity in guinea pig
Method in brief: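 Selectivity index calculated as 10^[pA2(atria) − pA2(trachea)] from pA2 values measured in isolated guinea pig atria and trachea. A minus sign denotes β2 selectivity.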

Canis familiaris [18] = species: Canis familiaris; assay: Time taken for 80% recovery at a dose of 50 microg (3-h infusion period); format: functional, organism-based; details: Canis lupus familiaris
Canis familiaris [19] = species: Canis familiaris; assay: Time taken for 80% recovery at a dose of 15 microg (3-h infusion period); format: functional, organism-based; details: Canis lupus familiaris
Canis familiaris [20] = species: Canis familiaris; assay: Percent inhibition of isoproterenol induced tachycardia at a dose of 15 microg (3-h infusion period); format: functional, Canis lupus familiaris
Canis familiaris [21] = species: Canis familiaris; assay: Time taken for 80% recovery at a dose of 123 microg (3-h infusion period); format: functional, organism-based; details: Canis lupus familiaris
Canis familiaris [22] = species: Canis familiaris; assay: Percent inhibition of isoproterenol induced tachycardia at a dose of 7 microg (3-h infusion period); format: functional, Canis lupus familiaris
Canis familiaris [23] = species: Canis familiaris; assay: Time taken for 80% recovery at a dose of 7 microg (3-h infusion period); format: functional, organism-based; details: Canis lupus familiaris
Method in brief: (§2)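 After the infusion ended, the time to 80% recovery of the blockade was recorded as duration of action. The listed dose is the average amount infused per minute over the 3-h period, in µg/(kg min).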

Canis familiaris [24] = species: Canis familiaris; assay: Time taken for 80% recovery at a dose of 121 microg (3-h infusion period) / 88 kg min (40-min infusion model); format: functional, organism-based; details: Canis lupus familiaris
Canis familiaris [25] = species: Canis familiaris; assay: Percent inhibition of isoproterenol induced tachycardia at a dose of 70 microg (3-h infusion period); format: functional, Canis lupus familiaris
Canis familiaris [26] = species: Canis familiaris; assay: Time taken for 80% recovery at a dose of 70 microg (3-h infusion period); format: functional, organism-based; details: Canis lupus familiaris; method in brief: as §2

Chain of Beta-2 adrenergic receptor (Cavia porcellus) (Q8K4Z4 whole entry, looked up): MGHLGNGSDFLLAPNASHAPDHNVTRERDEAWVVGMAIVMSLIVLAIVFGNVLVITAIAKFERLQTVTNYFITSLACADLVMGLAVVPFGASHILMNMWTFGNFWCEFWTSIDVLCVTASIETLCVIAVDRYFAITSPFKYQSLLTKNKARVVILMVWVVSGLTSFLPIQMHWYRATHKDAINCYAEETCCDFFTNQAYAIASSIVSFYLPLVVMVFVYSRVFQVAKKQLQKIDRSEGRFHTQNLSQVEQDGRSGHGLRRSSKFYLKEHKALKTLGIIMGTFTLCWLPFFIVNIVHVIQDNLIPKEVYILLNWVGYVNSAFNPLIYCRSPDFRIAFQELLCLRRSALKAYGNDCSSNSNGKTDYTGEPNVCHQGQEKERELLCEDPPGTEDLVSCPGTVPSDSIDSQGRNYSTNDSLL

| SMILES | half-life [1] | half-life [2] | half-life [3] | pA2 (Adrenergic receptor beta [4]) | pA2 (Adrenergic receptor beta [5]) | Selectivity [8] | further results |
| --- | --- | --- | --- | --- | --- | --- | --- |
| CC(C)(C)NCC(O)COC(=O)c1ccc(O)cc1 (centres undefined) | > 180 min | > 180 min | 56 min | 7.4 | 6.5 | 9 | Inhibition (Canis familiaris [6]): 71%; Recovery time (Canis familiaris [7]): > 60 min |
| CC(C)(C)NCC(O)COC(=O)c1ccccc1F (centres undefined) | 30 min | 10 min | 1.6 min | 6.8 | 8 | -16 | remaining at 18 h [9]: 98%; Inhibition (Canis familiaris [10]): 60%; Recovery time (Canis familiaris [11]): 17 min |
| CC(C)NCC(O)COc1cccc2ccccc12 (centres undefined) [PROPRANOLOL] | > 180 min | – | – | – | – | – | Inhibition (Canis familiaris [12]): 68% |
| C#CC(C)(C)NCC(O)COC(=O)c1ccccc1F (centres undefined) | 12 min | 7 min | – | 6.6 | 6.7 | 1 | – |
| COc1ccc(CCNCC(O)COC(=O)c2ccccc2C)cc1OC (centres undefined) | – | – | – | 7 | 6.8 | 2 | remaining at 18 h [9]: 94%; Recovery time (Canis familiaris [13]): > 60 min |
| COc1ccc(C(=O)OCC(O)CNC(C)C)cc1 (centres undefined) | 150 min | 37 min | 55 min | 6 | 6.3 | -2 | Recovery time (Canis familiaris [14]): > 60 min |
| CC(C)(C)NCC(O)COC(=O)c1ccc(C=O)cc1 (centres undefined) | – | – | – | 6.2 | 6.3 | – | half-life [15]: 14 min; half-life [16]: 1 min; Selectivity [17]: 1 |
| CC(C)(C)NCC(O)COC(=O)c1cccc(OCc2ccccc2)c1 (centres undefined) | > 180 min | > 180 min | – | – | – | – | – |
| CC(C)NCC(O)COC(=O)c1cccc(F)c1 (centres undefined) | 52 min | 11 min | 8 min | – | – | – | – |
| CC(C)NCC(O)COC(=O)c1ccc(F)cc1 (centres undefined) | 4 min | 3 min | 3.5 min | 6.6 | 7.3 | -5 | – |
| Cc1ccccc1C(=O)OCC(O)CNC(C)C (centres undefined) | > 180 min | 147 min | > 180 min | 6.5 | 7.1 | -4 | remaining at 18 h [9]: 100%; Recovery time (Canis familiaris [18]): > 60 min |
| CC(C)(C)NCC(O)COC(=O)Cc1ccccc1 (centres undefined) | 16 min | – | 6.3 min | 5.6 | – | – | – |
| CC(C)(C)NCC(O)COC(=O)c1ccc([N+](=O)[O-])cc1 (centres undefined) | > 180 min | > 180 min | 5.5 min | 6.1 | – | – | – |
| CC(=O)NCC(C)(C)NCC(O)COC(=O)c1ccccc1F (centres undefined) | 7.5 min | – | – | – | – | – | Recovery time (Canis familiaris [19]): 35 min; Inhibition (Canis familiaris [20]): 61% |
| CC(C)(C)NCC(O)COC(=O)CCc1ccccc1 (centres undefined) | < 2.5 min | – | 71 min | < 6 | – | – | – |
| CC(C)NCC(O)COC(=O)c1ccc2c(c1)OCO2 (centres undefined) | – | 29 min | – | 6.9 | – | – | Recovery time (Canis familiaris [21]): 50 min |
| CC(C)(C)NCC(O)COC(=O)c1cccc(O)c1 (centres undefined) | 119 min | 62 min | – | 7.4 | 7.6 | -2 | Inhibition (Canis familiaris [22]): 56%; Recovery time (Canis familiaris [23]): 25 min |
| COc1ccc(CCNCC(O)COC(=O)c2ccccc2)cc1OC (centres undefined) | – | – | – | 7 | 6.3 | 5 | Recovery time (Canis familiaris [24]): 29 min |
| COc1ccc(CCNCC(O)C(=O)Oc2ccccc2)cc1OC (centres undefined) | – | – | – | 5.9 | 5.9 | – | Selectivity [17]: 1 |
| CC(C)(C)NCC(O)COC(=O)c1ccccc1 (centres undefined) | 7.3 min | 20 min | 5.3 min | 6.8 | 7.7 | -8 | remaining at 18 h [9]: 99%; Inhibition (Canis familiaris [25]): 65%; Recovery time (Canis familiaris [26]): > 60 min |
